In ChEMBL document CHEMBL2010771, “Studies toward novel peptidomimetic inhibitors of thioredoxin-thioredoxin reductase system” (J Med Chem, 2012):
The source made the active and inactive calls. No cut-off for these calls is given here.

Columns and labels:
EMT6 = assay: Cytotoxicity against mouse EMT6 cells after 72 hrs by crystal violet staining; assay type: functional; conditions: EMT6, 72 h, read-out: LD50 (the source's name)
[1] = Chemical stability of the compound; assay type: physicochemical
[2] = Cytotoxicity against mouse PancO2 cells after 72 hrs by crystal violet staining; assay type: functional; conditions: read-out: LD50 (the source's name)
[3] = Inhibition of human recombinant Trx1/TrxR assessed as reduction in number of free thiols from reduced insulin after 30 mins by insulin reduction assay
Summary of the method: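 At least seven compound concentrations. Incubated 30 min at 37 °C, stopped with 8 mM DTNB in 8 M guanidine HCl, A412. IC50 from four-parameter logistic fit. Triplicates, mean ± SD, n ≥ 3.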

[4] = Solubility of the compound in biological media; assay type: ADME
[5] = Cytotoxicity against human PBMC cells after 72 hrs by XTT assay; assay type: cell-based; conditions: read-out: LD50
Summary of the method: (§1)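 hPBMC were isolated from healthy donors on Histopaque 1077 and kept in RPMI. Bone marrow came from female BALB/c mice and was cultured in Iscove's medium with 10% FBS and 100 U IL-3. After compound exposure, cells got XTT at 0.3 mg/mL for 4 h, read at A490 against 690 nm. Viability is % of DMSO controls; n ≥ 3.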

CT26 = assay: Cytotoxicity against wild type mouse CT26 cells after 72 hrs by crystal violet staining; assay type: functional; conditions: CT26, 72 h, read-out: LD50 (the source's name)
T-24 = assay: Cytotoxicity against human T24 cells after 72 hrs by crystal violet staining; assay type: functional; conditions: T-24, 72 h, read-out: LD50 (the source's name)
[6] = Cytotoxicity against mouse MEF cells; assay type: cell-based; conditions: read-out: LD50 (the source's name)
Summary of the method: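 Fibroblasts came from BALB/c embryos at E13.5 by 0.2% trypsin digestion at 37 °C for 10 min and were cultured in DMEM. Viability is % of solvent controls with DMSO ≤1%; n ≥ 3.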

[7] = Cytotoxicity against mouse B78 cells after 72 hrs by crystal violet staining; assay type: functional; conditions: B78, 72 h, read-out: LD50 (the source's name)
[8] = Cytotoxicity against mouse bone marrow cells after 72 hrs by XTT assay; assay type: cell-based, Bone marrow cell; conditions: read-out: LD50; summary of the method: as §1
Mus musculus [9] = assay: Toxicity in mouse EMT6 cells allografted BALB/c mouse assessed as change in body weight at 14 mg/kg, ip qd for 7 days measured on day 5; assay type: organism-based; parameters: dose 14 mg/kg, route intraperitoneal; conditions: in vivo, 168 h
Summary of the method: (§2)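 BALB/c mice, 8−12 weeks old, inoculated sc with 3.5 × 10^5 EMT6 cells into the depilated right thigh. Intraperitoneal dosing in DMSO began on day 7, when tumors reached a longer diameter of 5−7 mm, and was given daily. Controls received ip DMSO. Tumor volume was followed by calipers as longer × shorter²/2. Survival and body weight were monitored.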

Mus musculus [10] = assay: Toxicity in mouse EMT6 cells allografted BALB/c mouse assessed as mortality at 14 mg/kg, ip qd for 7 days measured on day 5; assay type: organism-based; parameters: dose 14 mg/kg, route intraperitoneal; conditions: in vivo, 168 h; summary of the method: as §2
Raji [11] = assay: Cytotoxicity against human Raji cells after 72 hrs by MTT assay; assay type: functional; conditions: read-out: LD50 (the source's name)
Summary of the method: (§3)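 Suspension cells were grown in RPMI-1640 with 10% heat-inactivated FBS and exposed to compound for 72 h with DMSO ≤1%. MTT (5 mg/mL solution) was added for 4 h, then plates were centrifuged, cells lysed in DMSO and read at A570. Viability is % of solvent controls, background-corrected; n ≥ 3.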

Raji [12] = assay: Induction of Trx protein expression in human Raji cells at 10 to 20 uM after 4 to 8 hrs by Western blot analysis; assay type: functional, cell-based
Summary of the method: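 Raji cells exposed to compound for 4 and 8 h, washed and lysed in 0.1% NP40 with protease inhibitors. Equal protein (BCA) run on 15% SDS-PAGE and blotted to nitrocellulose, blocked in TBST with 5% BSA. Probed overnight with rabbit anti-thioredoxin and mouse anti-tubulin, then HRP secondaries for 45 min. ECL luminol/coumaric acid detection.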

Ramos = assay: Cytotoxicity against human Ramos cells after 72 hrs by MTT assay; assay type: functional; conditions: read-out: LD50 (the source's name); summary of the method: as §3
K562 = assay: Cytotoxicity against human K562 cells after 72 hrs by MTT assay; assay type: functional; conditions: K562, 72 h, read-out: LD50 (the source's name); summary of the method: as §3
Raji [13] = assay: Induction of Trx mRNA expression in human Raji cells at 5 to 10 uM after 4 to 24 hrs by RT-PCR analysis; assay type: functional, cell-based

SMILES | CC50 (EMT6) [µM] | CC50 [2] [µM] | IC50 [3] [nM] | further results
C=C(COC(=O)c1c(C(F)(F)F)cccc1C(F)(F)F)C(=O)OC | > 25 | > 25 | 400 | Stability [1]: Unstable
C=C(COC(=O)c1c(Cl)cccc1Cl)C(=O)N[C@@H](CC(C)C)C(=O)NCC(=O)OCC | 5.5 | 3 | 3000 | solubility [4]: Insoluble
C=C(COC(=O)c1c(Cl)cccc1Cl)C(=O)OC | > 25 | > 25 | 200 | Stability [1]: Unstable
C=C(CBr)C(=O)N[C@@H](CC(C)C)C(=O)NCC(=O)OCC | > 25 | > 50 | 2400 | 
CCC(C)SSc1ncc[nH]1 (stereo not drawn) [PX-12] | 11.6 | 3.9 | 12300 | CC50 at 72 h [5]: > 25 µM; CC50 (CT26): 5.2 µM; CC50 (T-24): 4.6 µM; CC50 [6]: 2700 nM; CC50 [7]: 5 µM; CC50 at 72 h [8]: > 12.5 µM; Activity (Mus musculus [9]): Toxic; Activity (Mus musculus [10]): Toxic; CC50 (Raji [11]): 8.8 µM; Activity (Raji [12]): Active; CC50 (Ramos): 3.4 µM; CC50 (K562): 5.5 µM; Activity (Raji [13]): Active
COC(=O)C(CBr)CBr | > 50 | > 50 | 1200 | 
C=C(COS(=O)(=O)c1ccc(C)cc1)C(=O)N(Cc1ccccc1)[C@@H](CC(C)C)C(=O)NCC(=O)OCc1ccccc1 | > 50 | > 50 | 22300 | 
Cc1ccc(S(=O)(=O)OCC(COS(=O)(=O)c2ccc(C)cc2)C(=O)N(Cc2ccccc2)[C@@H](CC(C)C)C(=O)NCC(=O)OCc2ccccc2)cc1 |  |  | > 50000 | 
